Screens as filed in PubChem.
Compounds with a hit are over-represented: about 3.8% of the library has one in this group of screens.
Hep lipid drop = inhibitors of hepatocyte lipid droplet formation, primary screen, imaging, high-throughput imaging, BODIPY stain | AML12 mouse hepatocytes, oleate lipid droplets | inhibition, % at 6.5 µM | actives 0.4% (n = 240,000) | AID 1656, 2009;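 active = lipid droplet intensity inhibited by at least 50%, with more than 500 cells counted; inconclusive = wells with under 300 cells, treated as cytotoxic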
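Test system: AML12 hepatocytes (mouse); reagent: oleate loading, 100 µM; dosing: one dose, 6.5 µM compound; incubation: overnight exposure; signal: fluorescence imaging, 20x objective, two fields per well; read-out basis: % inhibition of corrected integrated BODIPY droplet signal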
HSP90 refold inh = HSP90 inhibitors, primary screen, cell lysate, luminescence | Rabbit reticulocyte lysate, luciferase refolding luminescence, 3 h | inhibition, % at 5.6 µM | actives 0.91% (n = 290,000) | AID 1789, 2009;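 active = inhibition above the screen-wide mean plus 3 SD, computed separately per campaign, cut at about 16% in these data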;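 note: 0% = DMSO wells and 100% = 60 µM geldanamycin wells; inhibitors lower the luminescence because luciferase stays unfolded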
HSF1 inh = HSF1 inhibitors in luciferase reporter cells, primary screen, cell-based, NIH3T3, luminescence. NIH3T3-HGL HSE-luciferase, MG132-induced, luminescence 8 h; stronger effect = lower value. activity change, negative = inhibition, % at 7.5 µM (by protocol). actives 0.77% (n = 300,000). AID 2098, 2009;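 active = more than half of replicate wells show activity change below -50%, luminescence cut by over half; inconclusive = some wells, but at most half, below -50%; inactive = no replicate well below -50%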;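 note: luciferase reports HSF-1 transcriptional activity via heat shock element; 0% = median of DMSO wells and -100% = zero luminescence signal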
HSF1 activator = HSF-1 activators, primary screen, NIH3T3-HGL cells, MG132 stress, luminescence, single point. NIH3T3-HGL HSF-1 luciferase reporter, 8 h; 100% = twice DMSO control signal. actives 1.7% (n = 300,000). activation, % at 9 µM;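 active = mean replicate activation of at least 50% with a set share of replicates each reaching 50%; inconclusive = only one of those two conditions met; inactive = mean below 50% and too few replicates reaching it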;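 note: 0% = median of the neutral control wells and 100% = twice that signal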
HCV NS3 hel inh = inhibitors of HCV NS3 helicase, primary screen, biochemical, Cy5 molecular beacon fluorescence. inhibition, % at 10.9 µM. actives 0.56% (n = 290,000). AID 1800, 2009. NS3 helicase DNA unwinding;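 active = inhibition above the mean of all tested compounds plus 3 SD, set per campaign, cut at about 35% in these data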;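 note: 0% = DMSO wells and 100% = thioflavine S control wells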
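Control set: DMSO versus 110 µM thioflavine S; Material: NS3 helicase fragment of HCV; Measured by: Cy5 fluorescence at 0 and 60 min, beacon hairpin quenching; Read-out basis: percent inhibition from t60/t0 fluorescence ratio; Times: reaction time 60 min, 25 °C; Repeats: single replicate; Compound dosing: single dose, 10.9 µM nominal final, DMSO 0.8% final.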
HSP90 inh confirm = HSP90 inhibitors, confirmation, cell lysate, luminescence | AID 1846, 2009 | actives 64% (n = 2,300) | shares compounds with HSP90 refold inh | rabbit reticulocyte lysate, luciferase refolding luminescence, 3 h | inhibition, % at 5.9 µM; in the data active = inhibition above about 18%;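 note: 0% = vehicle wells and 100% = reference inhibitor wells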
FLuc counter = firefly luciferase inhibitors, HSP90 counter-screen, confirmation, artefact control for HSP90 inhibitor project, biochemical, luminescence, triplicate; shares compounds with HSP90 refold inh; purified native firefly luciferase; inhibition, % at 5.9 µM; actives 48% (n = 2,300);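 active = inhibition above the mean inhibition of all tested sample wells plus 3 SD, cut at about 10% in these data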;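 note: 0% = DMSO with luciferase and 100% = wells lacking luciferase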
Target sequence (P08659 whole entry, looked up): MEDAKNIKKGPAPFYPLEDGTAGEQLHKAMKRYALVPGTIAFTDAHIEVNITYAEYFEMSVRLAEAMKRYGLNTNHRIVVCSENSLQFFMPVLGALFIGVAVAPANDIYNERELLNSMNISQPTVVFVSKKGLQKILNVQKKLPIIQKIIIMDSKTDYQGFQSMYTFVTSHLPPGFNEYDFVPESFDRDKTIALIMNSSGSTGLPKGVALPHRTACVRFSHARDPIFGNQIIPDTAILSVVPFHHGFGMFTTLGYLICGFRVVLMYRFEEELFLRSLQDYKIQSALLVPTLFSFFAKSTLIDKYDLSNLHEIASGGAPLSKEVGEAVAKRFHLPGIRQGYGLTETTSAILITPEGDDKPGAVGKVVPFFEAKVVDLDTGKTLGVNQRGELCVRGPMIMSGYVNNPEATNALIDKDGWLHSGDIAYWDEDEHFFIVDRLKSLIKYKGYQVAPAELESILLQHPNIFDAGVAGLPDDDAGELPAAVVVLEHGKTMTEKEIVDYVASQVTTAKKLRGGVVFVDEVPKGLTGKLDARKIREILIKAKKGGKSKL
* = called active by the depositor; ? = inconclusive; · = not tested or not shown.

SMILES | Hep lipid drop | HSP90 refold inh | HSF1 inh | HSF1 activator | HCV NS3 hel inh | HSP90 inh confirm | FLuc counter
Cc1nn(Cc2noc(C(=O)NCc3ccc4c(c3)OCO4)n2)c(C)c1Br | -42.9 | 2.4 | -6.2 | 24.8 | -9.3 | · | ·
CCN(CC)S(=O)(=O)c1ccc(N2CCOCC2)c(NC(=O)c2cc(-c3ccccn3)nc3ccccc23)c1 | 27.1 | -0.5 | -34.5 | -46.5 | -23.1 | · | ·
CC(=O)Nc1ccccc1NC(=O)c1ccc(C)c(C)c1 | -1.1 | 1.5 | -1.2 | 1.1 | 4.4 | · | ·
c1ccc(-n2cc(CNCCc3cscn3)c(-c3ccc4c(c3)OCO4)n2)cc1 | 0.9 | -0.9 | -4.1 | -3.2 | -59.5 | · | ·
Cc1c(NC(=O)Nc2cc(F)c(F)cc2Cl)c(=O)n(-c2ccccc2)n1C | · | · | 0.8 | -16.7 | · | · | ·
CCCCn1c(N)c(N(CCC(C)C)C(=O)CC2CCCC2)c(=O)[nH]c1=O | · | · | 0.1 | -9.1 | · | · | ·
C(=N\Nc1nc2ccccc2[nH]1)/c1ccccn1 | -58.3 | 79.4* | 0.1 | -2.4 | -0.8 | 88.0* | 84.7*
COc1ccc(CN2CCN(S(=O)(=O)c3ccc(NC(C)=O)cc3)CC2)cc1 | -1.0 | 24.3* | 1.3 | 11.6 | 8.5 | -0.7 | -2.5
CCCCNC(=O)O[C@H]1C[C@@H]2CCN3C(=O)CCC[C@H]([C@H]1Cc1ccccc1)[C@H]23 | 4.6 | -9.4 | 10.6 | 40.7 | -4.8 | · | ·
COc1ccc(/C=C\c2nc(=O)c3ccccc3o2)cc1 | -0.1 | 21.2* | 23.8 | 75.8* | -0.2 | 30.6* | 14.4*
Cc1ccc(OCC(=O)Nc2ccc(S(=O)(=O)N3CCOCC3)cc2)c(C)c1 | -9.5 | 20.0* | 2.9 | 6.7 | -6.4 | 6.8 | 2.0
O=C(O)c1cccc(COc2ccc3c(c2)CCC3)c1 | 11.8 | 83.4* | -78.8* | -82.1 | 24.5 | 95.1* | 92.6*
O=C1/C(=C/c2ccco2)CCc2ccccc21 | 27.7 | 1.8 | 4.9 | 16.7 | 32.5 | · | ·
O=C(c1cc(Br)ccc1Cl)N1CCN(c2ccccn2)CC1 | -24.4 | -1.6 | -0.8 | 4.5 | -6.3 | · | ·
O=C(CSc1nc2ccccc2c(=O)n1NC(=O)c1ccccc1)c1ccc(Cl)cc1 | · | 24.4* | -0.3 | 20.6 | -2.7 | -4.5 | -24.9
Cc1ccc(-c2ccc(/C=N/NC(=O)c3ccccc3O)o2)cc1 | 0.1 | 21.6* | -15.9 | -5.1 | 10.0 | -3.1 | -11.2
Cc1ccc(S(=O)(=O)N(C)C)cc1NC(=O)CCCNC(=O)c1ccc(Cl)cc1 | -6.1 | 0.6 | 2.7 | -1.9 | 0.4 | · | ·
CCNC1=C(Cl)C(=O)c2ccccc2C1=O | 3.1 | 6.1 | 15.2 | 26.5 | -0.3 | · | ·
CC(=O)CSc1ccc(-c2nc3ccccc3[nH]2)cn1 | 6.3 | 24.3* | 13.2 | 35.5 | 0.0 | 46.4* | 1.9
Cc1nc(N)sc1-c1csc(Nc2cccc(O)c2)n1 | -1.6 | 31.3* | -40.8 | -47.3 | 3.8 | -4.0 | -20.8
CC(C)CN(C(=O)COC(=O)c1ccc(Br)o1)c1c(N)n(Cc2ccccc2)c(=O)[nH]c1=O | · | · | -2.6 | -2.0 | · | · | ·
COc1cc(/C=N/Nc2ccc(C(=O)O)cc2)ccc1O | 5.5 | 38.3* | -25.0 | -35.4 | 10.4 | 62.6* | 53.6*
Cc1ccc(C)c(S(=O)(=O)N(C)C2(C)CCS(=O)(=O)C2)c1 (centres undefined) | · | · | -2.0 | -2.9 | · | · | ·
Cc1cc(OC(C)C(=O)Nc2ccccc2C(=O)N2CCCC2)ccc1Cl (centres undefined) | 31.1 | -1.1 | 6.6 | 4.7 | -0.5 | · | ·
CCOc1ccc(CCNC(=O)COC(=O)COc2ccc(C(=O)CC)cc2)cc1OCC | · | · | -4.4 | -6.3 | · | · | ·
CCC(C)c1ccc(OCc2ccc(C(=O)O)o2)cc1 (centres undefined) | -4.7 | 93.6* | -52.7* | -61.4 | 5.6 | 91.9* | 81.5*
Cc1nc2c(-c3ccc(F)cc3)cnn2c(N)c1-c1ccc(F)cc1 | · | 46.5* | -56.5* | -62.1 | -25.8 | 49.6* | 48.8*
